Drawing on ChEMBL document CHEMBL1122836, “Angiotensin converting enzyme inhibitors: structure-activity profile of 1-benzazepin-2-one derivatives” (J Med Chem, 1985), this text covers IC50, Delta blood pressure and ED50 for 20 compounds.

The term pIC50 denotes −log10 of the IC50, conventionally taken in molar units. Lower therefore signals a high IC50.

Molecules are shown by their SMILES. pIC50: −log10 of the molar value.

Assay [1] addresses Angiotensin-converting enzyme (Homo sapiens, UniProt P12821). Kind of assay: (§1) In vitro inhibitory activity against Angiotensin I converting enzyme.
In assay [2] the test system is Rattus norvegicus. Kind of assay: Maximal changes in blood pressure recorded during the 4 day test period in spontaneous hypertensive rats, at 1 mg/kg peroral dose. The format is functional. The conditions noted are these: route oral.
For assay [3], the system named is Rattus norvegicus. Kind of assay: In vivo inhibitory activity against Angiotensin I pressor response in normotensive rats after peroral administration. Format: functional. As to conditions: po, read-out: ID50 (the source's name).
In assay [4] the test system is Canis familiaris. Kind of assay: In vivo inhibitory activity against Angiotensin I pressor response in normotensive dog after peroral administration, ecperiment 2. The format is functional. As to conditions: Canis lupus familiaris, po; read-out: ID50 (the source's name).
The test system of assay [5] is Rattus norvegicus. Kind of assay: Maximal changes in blood pressure recorded during the 4 day test period in spontaneous hypertensive rats, at 3 mg/kg peroral dose. Format: functional. As to conditions: route oral. Summed up: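 Spontaneously hypertensive rats dosed orally with test compound. Blood pressure was recorded over a 4-day test period. The value is the maximal change in blood pressure seen in that period, given in mm with the oral dose (mg/kg) in brackets.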

The test system of assay [6] is Rattus norvegicus. Kind of assay: In vivo inhibitory activity against Angiotensin I pressor response in normotensive rats by peroral administration, experiment 2. As to conditions: po, read-out: ID50 (the source's name). Format: functional.
Assay [7] has as its system Canis familiaris. Kind of assay: In vivo inhibitory activity against Angiotensin I pressor response in normotensive dog after peroral administration, experiment 1. Format: functional. The conditions noted are these: Canis lupus familiaris, po; read-out: ID50 (the source's name).
Assay [8] addresses T1, Angiotensin-converting enzyme (Rattus norvegicus, UniProt P47820).
T1 sequence (P47820 whole entry): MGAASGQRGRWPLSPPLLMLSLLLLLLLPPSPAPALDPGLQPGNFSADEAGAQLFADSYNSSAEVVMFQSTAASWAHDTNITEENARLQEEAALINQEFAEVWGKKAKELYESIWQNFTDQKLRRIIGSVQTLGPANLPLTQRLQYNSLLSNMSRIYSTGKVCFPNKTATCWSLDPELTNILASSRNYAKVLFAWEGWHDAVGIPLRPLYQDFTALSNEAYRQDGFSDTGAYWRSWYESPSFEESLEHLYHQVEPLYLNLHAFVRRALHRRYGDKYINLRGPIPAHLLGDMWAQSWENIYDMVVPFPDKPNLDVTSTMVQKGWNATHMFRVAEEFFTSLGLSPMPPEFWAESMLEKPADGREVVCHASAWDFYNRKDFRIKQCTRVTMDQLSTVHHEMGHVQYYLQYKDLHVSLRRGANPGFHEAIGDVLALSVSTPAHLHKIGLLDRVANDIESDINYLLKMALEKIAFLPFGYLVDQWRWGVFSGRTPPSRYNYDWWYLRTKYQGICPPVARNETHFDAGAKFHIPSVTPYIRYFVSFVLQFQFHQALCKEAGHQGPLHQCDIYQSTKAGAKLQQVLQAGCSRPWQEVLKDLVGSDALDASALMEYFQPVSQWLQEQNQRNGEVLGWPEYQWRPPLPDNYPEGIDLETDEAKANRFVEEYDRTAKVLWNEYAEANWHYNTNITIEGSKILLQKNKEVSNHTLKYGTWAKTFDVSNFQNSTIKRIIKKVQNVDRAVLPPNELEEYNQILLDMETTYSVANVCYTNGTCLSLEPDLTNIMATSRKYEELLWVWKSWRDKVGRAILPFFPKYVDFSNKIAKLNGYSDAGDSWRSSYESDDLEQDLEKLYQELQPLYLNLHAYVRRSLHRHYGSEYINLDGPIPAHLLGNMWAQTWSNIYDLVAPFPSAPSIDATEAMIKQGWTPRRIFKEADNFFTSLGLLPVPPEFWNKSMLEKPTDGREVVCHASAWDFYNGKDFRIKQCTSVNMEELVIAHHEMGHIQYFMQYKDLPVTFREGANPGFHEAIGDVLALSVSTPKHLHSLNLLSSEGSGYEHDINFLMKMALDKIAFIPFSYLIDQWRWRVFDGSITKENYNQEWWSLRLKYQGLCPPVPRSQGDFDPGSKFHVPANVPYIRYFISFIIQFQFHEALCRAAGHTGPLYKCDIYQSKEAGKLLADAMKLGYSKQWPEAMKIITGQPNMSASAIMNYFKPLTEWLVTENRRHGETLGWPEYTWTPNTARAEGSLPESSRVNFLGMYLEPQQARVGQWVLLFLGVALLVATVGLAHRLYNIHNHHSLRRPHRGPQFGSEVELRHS
Described as §1.

Assay [9] relates to Rattus norvegicus. Kind of assay: Maximal changes in blood pressure recorded during the 4 day test period in spontaneous hypertensive rats, at 30 mg/kg peroral dose. Format: functional. As to conditions: route oral. Summed up:
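Spontaneously hypertensive rats dosed orally and blood pressure recorded over a 4-day test period. Readout is the maximal change in blood pressure (mm) with the oral dose noted; pressure also followed at 24 h after dosing.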

The subject of assay [10] is Canis familiaris. Kind of assay: In vivo inhibitory activity against Angiotensin I pressor response in normotensive dog after peroral administration. The format is functional. As to conditions: Canis lupus familiaris, po; read-out: ID50 (the source's name).

Sequence of Angiotensin-converting enzyme (Homo sapiens, UniProt P12821) (P12821 whole entry): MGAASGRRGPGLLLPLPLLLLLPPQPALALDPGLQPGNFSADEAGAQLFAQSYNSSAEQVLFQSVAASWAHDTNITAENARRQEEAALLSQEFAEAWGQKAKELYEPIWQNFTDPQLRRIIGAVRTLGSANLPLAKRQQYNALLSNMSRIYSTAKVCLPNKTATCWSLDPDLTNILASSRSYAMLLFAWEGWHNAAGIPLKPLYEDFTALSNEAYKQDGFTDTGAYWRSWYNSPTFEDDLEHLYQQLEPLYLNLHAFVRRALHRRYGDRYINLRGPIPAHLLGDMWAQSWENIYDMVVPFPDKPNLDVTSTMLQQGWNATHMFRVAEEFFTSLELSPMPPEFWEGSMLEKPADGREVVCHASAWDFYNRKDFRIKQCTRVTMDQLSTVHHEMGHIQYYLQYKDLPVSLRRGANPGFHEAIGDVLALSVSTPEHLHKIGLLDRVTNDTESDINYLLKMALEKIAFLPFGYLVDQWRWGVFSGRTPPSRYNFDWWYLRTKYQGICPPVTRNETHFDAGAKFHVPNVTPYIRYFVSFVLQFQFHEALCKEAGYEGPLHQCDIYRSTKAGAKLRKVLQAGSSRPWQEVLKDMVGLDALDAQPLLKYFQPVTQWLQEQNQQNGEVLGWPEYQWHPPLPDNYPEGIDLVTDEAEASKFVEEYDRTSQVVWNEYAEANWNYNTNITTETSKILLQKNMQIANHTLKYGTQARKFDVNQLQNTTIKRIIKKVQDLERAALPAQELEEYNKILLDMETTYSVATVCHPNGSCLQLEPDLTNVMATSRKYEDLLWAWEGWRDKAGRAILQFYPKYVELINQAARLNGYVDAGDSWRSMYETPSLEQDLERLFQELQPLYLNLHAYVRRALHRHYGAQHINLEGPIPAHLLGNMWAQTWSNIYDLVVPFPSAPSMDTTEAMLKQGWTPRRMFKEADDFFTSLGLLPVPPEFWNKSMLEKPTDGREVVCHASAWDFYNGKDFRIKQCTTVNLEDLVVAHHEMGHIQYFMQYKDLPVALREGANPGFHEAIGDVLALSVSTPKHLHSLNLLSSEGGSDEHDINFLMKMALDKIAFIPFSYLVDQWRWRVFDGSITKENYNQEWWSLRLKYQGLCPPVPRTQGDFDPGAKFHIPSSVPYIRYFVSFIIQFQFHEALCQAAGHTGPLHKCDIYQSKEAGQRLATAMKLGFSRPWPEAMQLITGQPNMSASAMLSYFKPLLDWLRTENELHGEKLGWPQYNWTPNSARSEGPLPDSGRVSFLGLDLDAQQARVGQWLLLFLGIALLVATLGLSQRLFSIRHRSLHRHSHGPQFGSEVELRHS

Regarding `O=C(O)CN1C(=O)[C@@H](N[C@@H](CSCc2ccccc2)C(=O)O)CCc2ccccc21`, in assay [1], the negative logarithm of the IC50 (pIC50) was 8.54. Compound `CCOC(=O)[C@H](CCCCNC(=O)OCc1ccccc1)N[C@H]1CCc2ccccc2N(CC(=O)O)C1=O` showed a pIC50 in assay [1] of 7.82. Still for that read-out and setting: to `COC(=O)[C@H](CC(C)C)N[C@H]1CCc2ccccc2N(CC(=O)O)C1=O` belongs 6.00; to `O=C(O)CN1C(=O)[C@@H](N[C@@H](Cc2ccccc2)C(=O)O)CCc2ccccc21`, 8.07; to `CCOC(=O)[C@H](Cc1c[nH]c2ccccc12)N[C@H]1CCc2ccccc2N(CC(=O)O)C1=O`, 6.27. On the same count and under the same terms, the figure for `O=C(O)CN1C(=O)[C@@H](N[C@@H](CSc2ccccc2)C(=O)O)CCc2ccccc21` is 8.40. Regarding `CC(C)(C)OC(=O)NCCCC[C@H](N[C@H]1CCc2ccccc2N(CC(=O)O)C1=O)C(=O)O`, the negative logarithm of the IC50 (pIC50) in assay [1] was 8.40.

In [1], `CCCC[C@H](N[C@H]1CCc2ccccc2N(CC(=O)O)C1=O)C(=O)OCC` gave a negative-log IC50 (pIC50) of 5.59. Against the preceding compound, the pIC50 is 2.81 log units lower. On the same count and under the same terms, to `CC(C)C[C@H](N[C@H]1CCc2ccccc2N(CC(=O)O)C1=O)C(=O)O` belongs 7.35; to `CSCC[C@H](N[C@H]1CCc2ccccc2N(CC(=O)O)C1=O)C(=O)O`, 8.19; to `CCOC(=O)[C@H](CCCCN)N[C@H]1CCc2ccccc2N(CC(=O)O)C1=O`, 7.40.

In assay [1], `CCCC[C@H](N[C@H]1CCc2ccccc2N(CC(=O)O)C1=O)C(=O)O` showed a pIC50 of 8.30. Same read-out and setting: to `O=C(O)CN1C(=O)[C@@H](N[C@@H](COCc2ccccc2)C(=O)O)CCc2ccccc21` belongs 8.00.

`O=C(O)CN1C(=O)[C@@H](N[C@@H](CSCCc2ccccc2)C(=O)O)CCc2ccccc21` gave a pIC50 in assay [1] of 8.15. Same read-out and setting: to `O=C(O)CN1C(=O)[C@@H](N[C@@H](CCCCNC(=O)OCc2ccccc2)C(=O)O)CCc2ccccc21` belongs 7.89; to `O=C(O)CN1C(=O)[C@@H](N[C@@H](Cc2c[nH]c3ccccc23)C(=O)O)CCc2ccccc21`, 7.89; to `CCC[C@H](N[C@H]1CCc2ccccc2N(CC(=O)O)C1=O)C(=O)O`, 8.22. `CCOC(=O)[C@H](CCc1ccccc1)N[C@@H](C)C(=O)N1CCC[C@H]1C(=O)O`: the Delta blood pressure in the assay with Rattus norvegicus [2] was -35 mmHg; with Rattus norvegicus [5], -54 mmHg. Besides, the ED50 in the assay with Rattus norvegicus [3] is 0.14 mg/kg; in the assay with Canis familiaris [4], 0.096 mg/kg; in the assay on Rattus norvegicus [6], 0.28 mg/kg; with Canis familiaris [7], 0.15 mg/kg. Regarding `CCOC(=O)[C@H](CCc1ccccc1)N[C@H]1CCc2ccccc2N(CC(=O)O)C1=O` [BENAZEPRIL], the ED50 in the assay with Rattus norvegicus [3] was 0.1 mg/kg. The compound also displayed a Delta blood pressure with Rattus norvegicus [5] of 50 mmHg. The same compound gave a pIC50 in [8] of 8.77.

For the compound `NCCCC[C@H](N[C@H]1CCc2ccccc2N(CC(=O)O)C1=O)C(=O)O` [LIBENZAPRIL], the ED50 in the assay with Rattus norvegicus [3] was found to be 1.7 mg/kg; in the assay on Canis familiaris [10] it was 0.07 mg/kg. The compound also returned a Delta blood pressure in the assay on Rattus norvegicus [9] of -69 mmHg. Besides, the pIC50 in [1] is 8.15.
